Experimental data from ChEMBL document CHEMBL4689842, “EUbOPEN Chemogenomics Library wave 1” (2021).

Tested on: U2OS
Experiment: Multiplex assay against U2OS
Format: toxicity, cell-based
Conditions: human
How it was run: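 Hoechst33342, BioTracker Green Microtubule Cytoskeleton Dye, MitoTracker Red and Annexin V Alexa Fluor 680 were added to live cells at seeding, and imaging on a CQ1 microscope at 37°C and 5% CO2 followed compound addition. Gating by CellPathfinder machine learning separated cells into Hoechst high-intensity objects or normal cells, then normal cells into healthy, pyknosed or fragmented nuclei, then pyknosed cells into mitotic or apoptotic. Per cents of healthy-nucleus cells are reported for the tubulin, mitochondrial-mass and membrane-permeability phenotypes.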

[1] = 12 h, 1 µM, compound concentration 1 uM, replicate 1
[2] = 12 h, 1 µM, compound concentration 1 uM, replicate 2
[3] = 12 h, 10 µM, compound concentration 10 uM, replicate 1
[4] = 12 h, 10 µM, compound concentration 10 uM, replicate 2
[5] = 24 h, 1 µM, compound concentration 1 uM, replicate 1
[6] = 24 h, 1 µM, compound concentration 1 uM, replicate 2
[7] = 24 h, 10 µM, compound concentration 10 uM, replicate 1
[8] = 24 h, 10 µM, compound concentration 10 uM, replicate 2
[9] = 48 h, 1 µM, compound concentration 1 uM, replicate 1
[10] = 48 h, 1 µM, compound concentration 1 uM, replicate 2
[11] = 48 h, 10 µM, compound concentration 10 uM, replicate 1
[12] = 48 h, 10 µM, compound concentration 10 uM, replicate 2

Structure (SMILES): CCN1CCN(Cc2ccc(Nc3ncc(F)c(-c4cc(F)c5nc(C)n(C(C)C)c5c4)n3)nc2)CC1.CS(=O)(=O)O
- Population Apoptotic (%) [1]: 46%
- Population Fragmented Nuclei (%) [1]: 18%
- Population Healthy Nuclei (%) [1]: 63%
- Population Hoechst High Intensity Objects (%) [1]: 8%
- Population Membrane Permeable-Phenotype (%) [1]: 4%
- Population Mitochondria Different-Phenotype (%) [1]: 92%
- Population Mitotic Cells (%) [1]: 53%
- Population Normal (%) [1]: 91%
- Population Pyknosed Nuclei (%) [1]: 17%
- Population Tubulin-Different-Phenotype (%) [1]: 91%
- Total Cell Count [1]: 160
- Population Apoptotic (%) [2]: 40%
- Population Fragmented Nuclei (%) [2]: 17%
- Population Healthy Nuclei (%) [2]: 67%
- Population Hoechst High Intensity Objects (%) [2]: 6%
- Population Membrane Permeable-Phenotype (%) [2]: 8%
- Population Mitochondria Different-Phenotype (%) [2]: 91%
- Population Mitotic Cells (%) [2]: 60%
- Population Normal (%) [2]: 93%
- Population Pyknosed Nuclei (%) [2]: 14%
- Population Tubulin-Different-Phenotype (%) [2]: 97%
- Total Cell Count [2]: 73
- Population Apoptotic (%) [3]: 82%
- Population Fragmented Nuclei (%) [3]: 35%
- Population Healthy Nuclei (%) [3]: 29%
- Population Hoechst High Intensity Objects (%) [3]: 5%
- Population Membrane Permeable-Phenotype (%) [3]: 66%
- Population Mitochondria Different-Phenotype (%) [3]: 100%
- Population Mitotic Cells (%) [3]: 18%
- Population Normal (%) [3]: 94%
- Population Pyknosed Nuclei (%) [3]: 35%
- Total Cell Count [3]: 151
- Population Apoptotic (%) [4]: 83%
- Population Fragmented Nuclei (%) [4]: 32%
- Population Healthy Nuclei (%) [4]: 22%
- Population Hoechst High Intensity Objects (%) [4]: 9%
- Population Membrane Permeable-Phenotype (%) [4]: 88%
- Population Mitochondria Different-Phenotype (%) [4]: 94%
- Population Mitotic Cells (%) [4]: 16%
- Population Normal (%) [4]: 90%
- Population Pyknosed Nuclei (%) [4]: 45%
- Population Tubulin-Different-Phenotype (%) [4]: 100%
- Total Cell Count [4]: 88
- Population Apoptotic (%) [5]: 53%
- Population Fragmented Nuclei (%) [5]: 19%
- Population Healthy Nuclei (%) [5]: 59%
- Population Hoechst High Intensity Objects (%) [5]: 8%
- Population Membrane Permeable-Phenotype (%) [5]: 10%
- Population Mitochondria Different-Phenotype (%) [5]: 91%
- Population Mitotic Cells (%) [5]: 46%
- Population Normal (%) [5]: 91%
- Population Pyknosed Nuclei (%) [5]: 20%
- Population Tubulin-Different-Phenotype (%) [5]: 89%
- Total Cell Count [5]: 171
- Population Apoptotic (%) [6]: 58%
- Population Fragmented Nuclei (%) [6]: 20%
- Population Healthy Nuclei (%) [6]: 61%
- Population Hoechst High Intensity Objects (%) [6]: 10%
- Population Membrane Permeable-Phenotype (%) [6]: 21%
- Population Mitochondria Different-Phenotype (%) [6]: 85%
- Population Mitotic Cells (%) [6]: 41%
- Population Normal (%) [6]: 89%
- Population Pyknosed Nuclei (%) [6]: 17%
- Population Tubulin-Different-Phenotype (%) [6]: 87%
- Total Cell Count [6]: 75
- Population Apoptotic (%) [7]: 96%
- Population Fragmented Nuclei (%) [7]: 41%
- Population Healthy Nuclei (%) [7]: 8%
- Population Hoechst High Intensity Objects (%) [7]: 8%
- Population Membrane Permeable-Phenotype (%) [7]: 72%
- Population Mitochondria Different-Phenotype (%) [7]: 90%
- Population Mitotic Cells (%) [7]: 3%
- Population Normal (%) [7]: 91%
- Population Pyknosed Nuclei (%) [7]: 49%
- Population Tubulin-Different-Phenotype (%) [7]: 90%
- Total Cell Count [7]: 135
- Population Apoptotic (%) [8]: 97%
- Population Fragmented Nuclei (%) [8]: 27%
- Population Healthy Nuclei (%) [8]: 13%
- Population Hoechst High Intensity Objects (%) [8]: 20%
- Population Membrane Permeable-Phenotype (%) [8]: 100%
- Population Mitochondria Different-Phenotype (%) [8]: 87%
- Population Mitotic Cells (%) [8]: 2%
- Population Normal (%) [8]: 79%
- Population Pyknosed Nuclei (%) [8]: 59%
- Population Tubulin-Different-Phenotype (%) [8]: 100%
- Total Cell Count [8]: 74
- Population Apoptotic (%) [9]: 55%
- Population Fragmented Nuclei (%) [9]: 26%
- Population Membrane Permeable-Phenotype (%) [9]: 18%
- Population Mitochondria Different-Phenotype (%) [9]: 82%
- Population Mitotic Cells (%) [9]: 44%
- Population Pyknosed Nuclei (%) [9]: 21%
- Population Tubulin-Different-Phenotype (%) [9]: 79%
- Total Cell Count [9]: 215
- Population Apoptotic (%) [10]: 64%
- Population Fragmented Nuclei (%) [10]: 25%
- Population Healthy Nuclei (%) [10]: 51%
- Population Hoechst High Intensity Objects (%) [10]: 8%
- Population Membrane Permeable-Phenotype (%) [10]: 31%
- Population Mitochondria Different-Phenotype (%) [10]: 71%
- Population Mitotic Cells (%) [10]: 35%
- Population Normal (%) [10]: 91%
- Population Pyknosed Nuclei (%) [10]: 22%
- Population Tubulin-Different-Phenotype (%) [10]: 84%
- Total Cell Count [10]: 81
- Population Apoptotic (%) [11]: 98%
- Population Fragmented Nuclei (%) [11]: 43%
- Population Healthy Nuclei (%) [11]: 2%
- Population Hoechst High Intensity Objects (%) [11]: 15%
- Population Membrane Permeable-Phenotype (%) [11]: 100%
- Population Mitochondria Different-Phenotype (%) [11]: 100%
- Population Mitotic Cells (%) [11]: 1%
- Population Normal (%) [11]: 84%
- Population Pyknosed Nuclei (%) [11]: 53%
- Population Tubulin-Different-Phenotype (%) [11]: 100%
- Total Cell Count [11]: 137
- Population Apoptotic (%) [12]: 100%
- Population Fragmented Nuclei (%) [12]: 17%
- Population Healthy Nuclei (%) [12]: 45%
- Population Hoechst High Intensity Objects (%) [12]: 34%
- Population Mitochondria Different-Phenotype (%) [12]: 95%
- Population Mitotic Cells (%) [12]: 0%
- Population Normal (%) [12]: 65%
- Population Pyknosed Nuclei (%) [12]: 36%
- Population Tubulin-Different-Phenotype (%) [12]: 95%
- Total Cell Count [12]: 70
